Test results: PMC8015125 (ACS Omega, 2021)

What was measured:
PC3 cell line = assay: MTT assay on PC3; assay type: cell-based, human; conditions: 24 h treatment
Summary of the method: (§1)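 Cells were grown in RPMI or DMEM with 10% FBS, penicillin and streptomycin at 37 °C under 5% CO2. They were seeded at 1 × 10^4 cells/well and exposed 24 h later for 24 h to the test compound at different concentrations (complexes 0–100 μM). After two PBS washes, 0.5 mg mL–1 MTT was added for 3–4 h at 37 °C. Formazan was dissolved in extraction buffer and OD read at 570 nm. % survival was taken relative to untreated cells (100%) to give IC50. Ratios were BPH1/PC3 and WI-38/A549 IC50.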

[1] = test system: WI-38 lung fibroblast cells; assay: MTT assay on WI-38; assay type: cell-based; conditions: read-out: IC50 WI-38, 24 h treatment
Summary of the method: as §1

A549 cell line = assay: MTT assay on A549; assay type: cell-based; conditions: read-out: IC50 A549, 24 h treatment
Summary of the method: as §1

BPH1 cell line = assay: MTT assay on BPH1; assay type: cell-based, human; conditions: read-out: IC50 BPH1, 24 h treatment
Summary of the method: as §1

N.N.[Cl][Pt][Cl] [cisplatin, reference compound]
R1 = IC50 ratio of BPH1 cells to PC3 cells (PC3 cell line): 1.4 | IC50 (PC3 cell line; read-out: IC50 PC3, MTT): 5.4 ± 1.93 µM | IC50 [1]: 66.5 ± 2.12 µM | IC50 (A549 cell line): 60.1 ± 2.43 µM | IC50 (BPH1 cell line): 8 ± 1.03 µM
